The record followed here is ChEMBL document CHEMBL1129400 (J Med Chem, 1996).

The target in assay [1] is T1, 5-hydroxytryptamine receptor 1A (Rattus norvegicus, UniProt P19327).
T1 sequence (P19327 whole entry): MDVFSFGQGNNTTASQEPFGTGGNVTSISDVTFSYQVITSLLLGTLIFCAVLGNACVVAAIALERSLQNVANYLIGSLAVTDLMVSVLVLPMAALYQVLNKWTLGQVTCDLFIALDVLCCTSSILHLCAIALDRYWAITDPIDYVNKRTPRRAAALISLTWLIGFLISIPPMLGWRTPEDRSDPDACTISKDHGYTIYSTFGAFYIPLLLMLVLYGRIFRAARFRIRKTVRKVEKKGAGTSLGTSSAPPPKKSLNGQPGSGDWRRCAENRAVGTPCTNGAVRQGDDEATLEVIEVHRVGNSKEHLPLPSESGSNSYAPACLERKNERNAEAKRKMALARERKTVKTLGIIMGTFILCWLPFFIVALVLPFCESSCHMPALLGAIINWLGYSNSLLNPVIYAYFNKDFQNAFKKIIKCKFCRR
The assay is described as follows: Binding affinity against native 5-HT1A-receptors from rat hippocampus using radioligand ([3H]8-hydroxy-2-(di-n-propylamino)-tetraline) binding assay. It counts as tissue-based.

For assay [2], the target named is T2, Adrenergic receptor alpha-2 (Rattus norvegicus, UniProt P22086+P19328+P22909).
T2 sequence (P22086 whole entry): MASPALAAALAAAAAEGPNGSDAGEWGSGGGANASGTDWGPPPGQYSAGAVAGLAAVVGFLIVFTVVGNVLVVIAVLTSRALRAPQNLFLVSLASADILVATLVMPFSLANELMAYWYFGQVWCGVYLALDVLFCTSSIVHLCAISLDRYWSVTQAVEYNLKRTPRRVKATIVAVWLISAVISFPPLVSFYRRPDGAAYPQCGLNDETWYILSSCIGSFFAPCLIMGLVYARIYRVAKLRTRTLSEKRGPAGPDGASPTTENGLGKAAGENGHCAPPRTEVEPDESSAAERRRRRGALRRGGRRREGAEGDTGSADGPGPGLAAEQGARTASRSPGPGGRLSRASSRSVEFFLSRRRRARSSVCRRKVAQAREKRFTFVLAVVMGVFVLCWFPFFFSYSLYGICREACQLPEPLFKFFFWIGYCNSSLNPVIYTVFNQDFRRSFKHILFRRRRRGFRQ
T2 sequence (P19328 whole entry): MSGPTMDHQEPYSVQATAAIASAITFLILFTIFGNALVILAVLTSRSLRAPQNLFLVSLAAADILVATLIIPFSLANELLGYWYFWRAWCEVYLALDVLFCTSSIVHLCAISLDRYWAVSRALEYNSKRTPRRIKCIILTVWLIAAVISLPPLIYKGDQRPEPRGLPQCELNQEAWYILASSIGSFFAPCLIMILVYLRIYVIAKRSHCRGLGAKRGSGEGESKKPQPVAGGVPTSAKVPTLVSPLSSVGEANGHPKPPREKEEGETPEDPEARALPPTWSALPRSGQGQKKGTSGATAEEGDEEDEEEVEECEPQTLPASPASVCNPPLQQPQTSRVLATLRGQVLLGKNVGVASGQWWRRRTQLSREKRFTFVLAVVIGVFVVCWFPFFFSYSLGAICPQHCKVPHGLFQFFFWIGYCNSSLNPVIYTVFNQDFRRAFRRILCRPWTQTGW
T2 sequence (P22909 whole entry): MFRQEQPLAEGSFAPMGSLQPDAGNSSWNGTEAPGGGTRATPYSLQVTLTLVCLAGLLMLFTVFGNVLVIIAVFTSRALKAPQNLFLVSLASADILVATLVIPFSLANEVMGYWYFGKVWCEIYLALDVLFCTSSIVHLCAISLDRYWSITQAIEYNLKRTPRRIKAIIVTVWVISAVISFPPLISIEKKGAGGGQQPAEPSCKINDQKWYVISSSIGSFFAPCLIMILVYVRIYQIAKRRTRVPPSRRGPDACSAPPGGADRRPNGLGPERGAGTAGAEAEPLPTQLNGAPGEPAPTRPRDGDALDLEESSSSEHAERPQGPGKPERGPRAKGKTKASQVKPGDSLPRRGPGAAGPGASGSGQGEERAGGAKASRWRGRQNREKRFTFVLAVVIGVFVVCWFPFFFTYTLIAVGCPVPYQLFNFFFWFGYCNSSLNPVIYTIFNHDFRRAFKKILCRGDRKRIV
In words: Binding affinity against native Alpha-2 adrenergic receptor from rat cerebral cortex using radioligand ([3H]rauwolscine) binding assay. The format is tissue-based.

In a further assay the target is D(2) dopamine receptor (Rattus norvegicus, UniProt P61169). The assay is described as follows: Compound was tested for binding affinity against native Dopamine receptor D2 from rat striatum using radioligand [3H]-spiperone). A digest of the protocol:
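Rat striatal membranes were prepared in Tris-HCl pH 7.4 with 10 µM pargyline, 0.1% ascorbic acid, 120 mM NaCl, 5 mM KCl, 2 mM CaCl2 and 1 mM MgCl2. Filtration and scintillation counting followed. Ki was obtained from the curve-fitted IC50 via Cheng-Prusoff; values are mean pKi ± SE.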

In assay [3] the target is T3, Alpha-1D adrenergic receptor (Homo sapiens, UniProt P25100).
T3 sequence (P25100 whole entry): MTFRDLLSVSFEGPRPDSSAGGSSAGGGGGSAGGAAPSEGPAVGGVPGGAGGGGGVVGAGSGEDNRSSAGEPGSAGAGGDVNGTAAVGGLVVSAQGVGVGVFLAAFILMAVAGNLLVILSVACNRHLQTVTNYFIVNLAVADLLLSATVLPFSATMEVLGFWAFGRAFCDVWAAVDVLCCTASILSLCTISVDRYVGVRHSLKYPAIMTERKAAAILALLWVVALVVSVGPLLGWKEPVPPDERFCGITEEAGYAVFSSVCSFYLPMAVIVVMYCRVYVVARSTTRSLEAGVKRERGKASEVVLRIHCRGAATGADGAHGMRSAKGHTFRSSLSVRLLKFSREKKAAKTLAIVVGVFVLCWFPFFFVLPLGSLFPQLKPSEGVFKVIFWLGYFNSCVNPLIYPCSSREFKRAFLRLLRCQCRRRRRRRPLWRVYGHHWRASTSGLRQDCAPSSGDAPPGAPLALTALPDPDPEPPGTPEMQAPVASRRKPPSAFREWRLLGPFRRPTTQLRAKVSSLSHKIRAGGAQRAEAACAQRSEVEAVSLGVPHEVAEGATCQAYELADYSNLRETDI
The assay is described as follows: Compound was tested for binding affinity against human hippocampus Alpha-1D adrenergic receptor using radioligand ([3H]prazosin) binding assay. Put shortly:
(§1)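 Membranes (30 µg protein) came from CHO cells stably transfected with the human α1-adrenoceptor subtype gene. […] Nonspecific binding was defined with 10 µM phentolamine. Filtration on PEI-treated filters followed. Ki came from the fitted IC50 via Cheng-Prusoff.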

In assay [4] the target is T4, Alpha-1A adrenergic receptor (Homo sapiens, UniProt P35348).
T4 sequence (P35348 whole entry): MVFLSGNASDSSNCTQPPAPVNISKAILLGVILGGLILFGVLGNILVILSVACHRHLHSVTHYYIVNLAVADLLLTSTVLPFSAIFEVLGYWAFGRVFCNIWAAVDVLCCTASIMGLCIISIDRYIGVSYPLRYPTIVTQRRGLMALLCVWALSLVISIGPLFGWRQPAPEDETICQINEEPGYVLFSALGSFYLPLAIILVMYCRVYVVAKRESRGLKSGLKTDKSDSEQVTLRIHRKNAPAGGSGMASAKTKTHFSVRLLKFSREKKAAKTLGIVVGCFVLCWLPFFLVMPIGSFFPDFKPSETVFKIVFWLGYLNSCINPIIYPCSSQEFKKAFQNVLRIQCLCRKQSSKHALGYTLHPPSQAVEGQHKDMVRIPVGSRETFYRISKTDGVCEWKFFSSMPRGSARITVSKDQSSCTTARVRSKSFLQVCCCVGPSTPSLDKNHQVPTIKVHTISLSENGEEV
The assay is described as follows: Compound was tested for binding affinity against human hippocampus Alpha-1A adrenergic receptor using radioligand ([3H]prazosin) binding assay. Put shortly:
as §1

Assay [5] has as its target T5, Alpha-1B adrenergic receptor (Homo sapiens, UniProt P35368).
T5 sequence (P35368 whole entry): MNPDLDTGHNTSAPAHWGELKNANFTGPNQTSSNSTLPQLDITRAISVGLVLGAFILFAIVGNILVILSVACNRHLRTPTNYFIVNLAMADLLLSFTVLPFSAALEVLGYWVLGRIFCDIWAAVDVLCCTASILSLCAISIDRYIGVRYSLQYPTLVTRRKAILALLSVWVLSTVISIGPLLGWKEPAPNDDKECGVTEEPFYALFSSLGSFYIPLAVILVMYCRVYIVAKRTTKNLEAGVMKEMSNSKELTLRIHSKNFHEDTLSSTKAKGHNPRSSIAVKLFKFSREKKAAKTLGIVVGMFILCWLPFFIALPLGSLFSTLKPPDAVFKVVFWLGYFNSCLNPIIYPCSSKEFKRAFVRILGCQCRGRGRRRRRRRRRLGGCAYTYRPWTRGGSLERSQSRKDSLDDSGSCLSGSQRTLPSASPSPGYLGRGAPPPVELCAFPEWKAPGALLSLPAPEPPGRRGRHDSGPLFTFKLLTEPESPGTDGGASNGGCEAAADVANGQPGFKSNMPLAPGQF
The assay is described as follows: Compound was tested for binding affinity against […] Alpha-1B adrenergic receptor using radioligand ([3H]-prazosin) binding assay. Put shortly: as §1

Assay [6] addresses T6, Alpha-1A adrenergic receptor (Bos taurus, UniProt P18130).
T6 sequence (P18130 whole entry): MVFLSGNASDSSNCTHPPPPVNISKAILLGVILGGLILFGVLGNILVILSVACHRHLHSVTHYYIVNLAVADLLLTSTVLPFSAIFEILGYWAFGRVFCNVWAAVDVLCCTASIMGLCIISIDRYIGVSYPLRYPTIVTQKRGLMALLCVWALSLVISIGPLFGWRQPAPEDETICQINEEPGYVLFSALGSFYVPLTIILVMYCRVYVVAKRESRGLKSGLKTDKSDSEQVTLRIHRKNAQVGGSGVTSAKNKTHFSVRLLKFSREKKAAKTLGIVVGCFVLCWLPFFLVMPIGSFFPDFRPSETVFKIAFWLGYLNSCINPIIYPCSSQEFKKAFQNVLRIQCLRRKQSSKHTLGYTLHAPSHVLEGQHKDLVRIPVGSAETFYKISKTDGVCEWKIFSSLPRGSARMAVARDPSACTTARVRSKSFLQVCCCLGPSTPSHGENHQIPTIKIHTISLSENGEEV
The assay is described as follows: Compound was tested for binding affinity against cloned Alpha-1A adrenergic receptor from bovine brain using radioligand ([3H]prazosin) binding assay.

Each structure is given as a SMILES string. Bounds are passed on as bounds.

Sequence of D(2) dopamine receptor (P61169 whole entry): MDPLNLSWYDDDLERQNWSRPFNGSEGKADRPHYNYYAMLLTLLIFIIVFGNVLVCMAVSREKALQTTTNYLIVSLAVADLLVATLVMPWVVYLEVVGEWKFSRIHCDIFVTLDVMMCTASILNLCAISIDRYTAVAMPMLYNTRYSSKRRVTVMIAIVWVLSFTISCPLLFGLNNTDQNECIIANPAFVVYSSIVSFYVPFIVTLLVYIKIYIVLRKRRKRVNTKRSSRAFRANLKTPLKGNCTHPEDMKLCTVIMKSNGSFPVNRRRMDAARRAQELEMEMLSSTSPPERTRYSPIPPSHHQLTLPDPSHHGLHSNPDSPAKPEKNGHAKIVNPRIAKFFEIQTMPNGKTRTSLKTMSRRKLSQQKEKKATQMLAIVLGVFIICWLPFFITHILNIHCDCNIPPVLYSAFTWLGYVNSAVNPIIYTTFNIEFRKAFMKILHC

Consider `COc1cc2nc(N3CCN(C(=O)c4ccco4)[C@H]4CCCC[C@H]43)nc(N)c2cc1OC` [CYCLAZOSIN], for which the Ki (as a rule, the dissociation constant of the complex between target and ligand, obtained from inhibition or displacement) in assay [1] is 6.17 µM; on D(2) dopamine receptor, over 10 µM. Besides, the “Log Ki” value in assay [2] was -5.86.

`COc1cc2nc(N3CCN(C(=O)c4ccco4)[C@@H]4CCCC[C@@H]43)nc(N)c2cc1OC`: the Ki in assay [1] was 12.9 µM; in assay [3], 0.00324 µM; in assay [4], 0.0123 µM; in assay [5] it was 0.000135 µM; on D(2) dopamine receptor it was 8.32 µM. In addition, in assay [2], the “Log Ki” value was -6.13.

Turning to `COc1cc2nc(N3CCN(C(=O)c4ccco4)CC3)nc(N)c2cc1OC` [PRAZOSIN], the Ki in assay [1] is 2.34 µM; on D(2) dopamine receptor it was over 10 µM.

In the case of `O=C(CCCN1CCC2(CC1)C(=O)NCN2c1ccccc1)c1ccc(F)cc1` [SPIPERONE], the Ki was 0.0251 µM in assay [1] and 0.0135 µM in assay [6].

As to `COc1cc2nc(N3CCN(C(=O)c4ccco4)C4CCCCC43)nc(N)c2cc1OC` (racemic), the Ki in assay [1] was 6.92 µM; on D(2) dopamine receptor it was over 10 µM. The “Log Ki” value in assay [2] is listed as -6.17.
